Bioassay records as filed in PubChem.
This is a sample that favours compounds with a hit; in the whole collection about 4.3% have one here.
STAT3 activator: IL-6 driven STAT3 reporter potentiators, primary screen, U3A cells, luciferase, luminescence, MLSCN library; IL-6 STAT3-luciferase reporter; 100% = signal with IL-6 EC80 alone; activation (% of control), % at 5.6 µM; 190,000 tested, 0.91% active; AID 871, 2007;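 active = activation above the screen-wide mean of compound activation plus 3 SD, cut at about 130% in these data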;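 note: 0% = background luminescence of wells with medium and substrate only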
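Assay system – human STAT1-deficient U3A cells with stable STAT3-luciferase reporter · Also added – IL-6 (33 ng/mL) · Schedule – compound 1 h, then IL-6 6 h at 37 °C · Technique – reporter luminescence signal · Evaluation – % activation versus median of IL-6-stimulated wells · Benchmarks – IL-6-only wells as 100% reference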
STAT1 inh: STAT1 signaling inhibitors, primary screen, cell-based, HTS, luciferase reporter | NIH 3T3 STAT1-luciferase reporter, IFN-gamma, luminescence | inhibition, % at 5.5 µM | 200,000 tested, 0.35% active | AID 920, 2007;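 active = inhibition above a set limit, the mean inhibition across all tested compounds plus 3 SD, cut at about 34% in these data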;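 note: 0% = IFN-gamma with DMSO and 100% = IFN-gamma with 300 µM nifuroxazide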
STAT3 blocker: IL-6 driven STAT3 reporter inhibitors, primary screen, U3A cells, luciferase, luminescence, MLSCN library. IL-6 STAT3-luciferase reporter; host cell line lacks STAT1. inhibition, % at 5.5 µM. 190,000 tested, 0.89% active;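 active = inhibition above the mean inhibition across all screened compounds plus 3 SD, cut at about 44% in these data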;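 note: 0% = DMSO only wells and 100% = 100 µM nifuroxazide control wells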
STAT1 act: STAT1 signaling activators, primary screen, cell-based, HTS, luciferase reporter; AID 932, 2007; NIH 3T3 STAT1-luciferase reporter, IFN-gamma, luminescence; 100% = IFN-gamma alone, no compound; 200,000 tested, 2.6% active; activation (% of control), % at 5.5 µM;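 active = activation above the screen-wide mean activation plus 3 SD, cut at about 130% in these data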;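 note: raw ratio to IFN-gamma control signal so 100% means no change and 0% no light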
* = called active by the depositor.

SMILES	STAT3 activator	STAT1 inh	STAT3 blocker	STAT1 act
O=C(CSCc1ccccc1F)NCc1ccccc1	106	-33	-2	133*
CCOc1cc(C2NN=C(c3ccccc3)S2)ccc1OCc1ccccc1Cl (centres undefined)	107	-41	-1	136*
O=C(N/N=C/c1ccccc1Cl)c1cccc(F)c1	109	-54	0	148*
CCCCN1CCc2c([nH]c3ccccc23)C1=O	102	-39	4	137*
O=C(CCl)N=c1sccn1Cc1cccc2ccccc12	34	92*	81*	14
CCOc1ccc2nc(NC(=O)CN3CCN(C)CC3)sc2c1	111	-14	-9	113
O=C(Nc1nc2ccc(F)cc2s1)C1CCCO1 (centres undefined)	99	-51	2	146*
Cc1ccc2nc(-c3ccc(N4C(=NC(=O)CCC(=O)O)SC5CS(=O)(=O)CC54)cc3)sc2c1 (centres undefined)	104	-38	-5	134*
CCOC(=O)Nc1sc2c(c1C(N)=O)CCC(C)C2 (centres undefined)	89	-18	17	115
Cc1c(Cl)cccc1NC(=S)N1CCN(S(=O)(=O)c2cccs2)CC1	99	8	2	92
O=C(c1cc(-c2ccc(Cl)cc2)on1)N1CCOCC1	66	-48	43	144*
Cc1c(Nc2cc(N3CCOCC3)c3nonc3c2[N+](=O)[O-])c(=O)n(-c2ccccc2)n1C	102	-12	2	108
COc1ccc(NC(=O)c2ccc(NCCN3C(=O)CCC3=O)c([N+](=O)[O-])c2)cc1	95	2	14	96
COc1cccc(NC(=O)CN(C)C(=O)COc2ccc3ccccc3c2)c1	113	2	-17	99
O=C1C2C3C=CC(CC3)C2C(=O)N1/N=C/c1c[nH]c2ccccc12 (centres undefined)	100	-40	2	137*
O=C(O)c1cccc(NC(=S)NC(=O)c2ccc(-c3ccccc3)cc2)c1	76	5	30	96
O=c1[nH]c(-c2ccccn2)nc2ccccc12	94	-38	9	135*
CCOC(=O)c1ccc(NC(=S)NCCc2ccc(F)cc2)cc1	88	17	18	83
COC(=O)C1=C(C(=O)OC)SC(=C2C(=S)C(C)(C)N(C(=O)CC(C)C)c3ccccc32)S1	100	1	1	99
COc1ccccc1N(C1=NCCCS1)S(=O)(=O)c1ccc(C(C)(C)C)cc1	96	13	10	87
N=c1oc2ccc3ccccc3c2cc1C(N)=S	82	-13	24	110
c1ccc(C2=Nc3ccccc3OC2)cc1	100	-35	7	132*
Cc1ncsc1CCOC(=O)C1C2CC3CC(C2)CC1C3 (centres undefined)	106	2	-3	98
Cc1ccc(Nc2nc(N)nc(-c3oc4ccccc4c3C)n2)cc1	154*	-61	-54	156*
CN(c1cccc(NC(=O)c2ccc(N(C)S(=O)(=O)c3ccccc3)cc2)c1)S(C)(=O)=O	86	13	23	86
SMILES	STAT3 activator	STAT1 inh	STAT3 blocker	STAT1 act
Cc1ccc2c(c1)c1ncnc(N3CCOCC3)c1n2C	105	9	0	92
c1ccc(-c2csc3ncnc(NCCCN4CCOCC4)c23)cc1	85	14	20	88
COc1ccc(-c2nsc3c(N4CCN(S(=O)(=O)c5ccccc5F)CC4)ncnc23)cc1	111	-6	-3	105
c1coc(-c2nc3c4c5c(sc4ncn3n2)CCCC5)c1	84	9	22	91
COc1ccc(OC)c(NC(=O)c2nc3ccccc3s2)c1	109	-26	-10	121
Oc1ccccc1-c1cc(-c2ccco2)[nH]n1	132	-3	-30	102
CC(C)(C)c1ccc(Cn2nc(CC(=O)O)c3ccccc3c2=O)cc1	106	1	-2	98
O=[N+]([O-])c1ccc(Cl)c(S(=O)(=O)N2CCCCCC2)c1	107	-13	-6	111
CC(=O)N1CCN(C(=S)Nc2ccc(SC(F)F)cc2)CC1	109	-1	-6	98
CN(C)c1ccc(N=Cc2nc(-c3ccccc3)oc2O)cc1	88	-11	18	110
Cc1nc2ccccn2c1C(=O)Nc1ccc(Cl)cc1	91	-43	10	140*
CCN1/C(=C/C=C/c2oc3ccc(-c4ccccc4)cc3[n+]2CC)Oc2ccc(-c3ccccc3)cc21	56	60*	54*	44
COc1ccccc1-c1nc(-c2ccccn2)no1	42	36*	75*	68
CC(=O)c1cccc(NC(=S)NC(=O)c2ccccc2)c1	93	-37	8	133*
Fc1ccc(CSc2nc3ccccc3[nH]2)cc1	89	-32	13	129*
CC(=O)c1ccc(Nc2ccc(-c3ccccc3F)nn2)cc1	85	-47	19	142*
Cc1nonc1C(=O)N/N=C/c1ccccc1	110	-34	-12	132*
COC(=O)c1ccc(NC(=O)CSC2=NC(=O)C(c3ccccc3)C(=O)N2)cc1 (centres undefined)	97	-3	1	103
COc1cc(/C=C/c2cc(C(F)(F)F)[nH]c(=O)n2)cc(OC)c1OC	87	46*	17	56
CCCOc1ccc(-c2cc(C(F)(F)F)c(C#N)c(SCC(=O)O)n2)cc1	105	-4	-1	102
CCCCn1nnc(NC(=O)c2cc3ccccc3o2)n1	104	-28	-1	135*
O=[N+]([O-])c1ccc(-c2nc3ccc([N+](=O)[O-])cc3[nH]2)cc1	94	-35	18	131*
CCCOC(=O)c1ccc(NC(=O)c2ccccc2[N+](=O)[O-])cc1	104	-21	-1	118
O=C(O)CCc1nc(-c2cccs2)no1	106	4	-1	96
Clc1ccc(C2=Nc3cc(Cl)ccc3OC2)cc1	106	-41	4	135*
SMILES	STAT3 activator	STAT1 inh	STAT3 blocker	STAT1 act
COCCn1c(-c2ccccc2)csc1=Nc1cccnc1	98	12	10	89
CCOC(=O)c1sc2nc3n(c(=O)c2c1C)CCCCC3	91	-36	18	133*
c1ccc(OCCSc2nnc3sc4ccccc4n23)cc1	31	50*	87*	54
O=C(CCOc1ccccc1)Nc1ccccc1[N+](=O)[O-]	93	-19	18	116
Cc1[nH]n(-c2ccc([N+](=O)[O-])cc2)c(=O)c1N=Nc1nc2ccccc2s1	163*	-3	-70	103
Cc1ccc(CNc2ccc3c(c2)ncn3C)cc1	112	-42	-9	139*
CN1CCN(S(=O)(=O)c2ccc3[nH]c(=O)oc3c2)CC1	102	9	1	92
Clc1ccc(-c2ccc(/C=N/Nc3nncc(-c4ccccc4)n3)o2)cc1	102	-7	-2	106
CCN(Cc1ccccc1)c1ccc(N=Nc2nn(C)c(C)c2[N+](=O)[O-])cc1	102	-36	-8	133*
CCOC(=O)CCn1nc(-c2ccc(Cl)cc2)cc1N	94	-42	12	138*
COc1ccccc1-c1cc(C(F)(F)F)nc(S(=O)(=O)CCCC(=O)Nc2cc(C)on2)n1	99	35*	5	68
COc1cc(/C=C2/NC(=O)N(c3cccc(Cl)c3)C2=O)ccc1O	69	-39	40	134*
